SENP6 inh: SENP6 protease inhibition. Q9GZR1. Recombinant SENP6 catalytic domain, aminoluciferin luminescence. inhibition, % at 10 µM. 330,000 tested, 1.8% active. AID 2599;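 active means inhibition above about 50% at the single tested dose, limit read from the data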
SENP1 FRET inh: SENP1 (human) catalytic domain inhibition; Q9P0U3; recombinant SENP1 catalytic domain, CyPet-SUMO1-YPet FRET cleavage; inhibition, % at 10 µM; 360,000 tested, 0.21% active;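 active means inhibition at least 30% at 10 µM, raw YFP signal under a set limit, fluorescence ratio 0.5 to 1.5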
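material = recombinant human SENP1 catalytic domain, His6-tagged | quantity = 20 pM enzyme | reagent = 25 nM SUMO1 FRET substrate | compound dosing = 10 µM single point, 0.5% DMSO | timing = 50 min enzyme reaction, room temperature, light-protected | detection = FRET, CFP and YFP emission | control set = no-enzyme low, enzyme-DMSO high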
SENP7 inh: inhibitors of human SENP7 protease; Q9BQF6; recombinant SENP7, Z-RLRGG-aminoluciferin luminescence, 40 min; inhibition, % at 5 µM; 330,000 tested, 1.5% active; AID 434973;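 active means inhibition above about 50% at the single test dose, limit read from the data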
Target sequence (Q9BQF6 706-1050 limits assumed): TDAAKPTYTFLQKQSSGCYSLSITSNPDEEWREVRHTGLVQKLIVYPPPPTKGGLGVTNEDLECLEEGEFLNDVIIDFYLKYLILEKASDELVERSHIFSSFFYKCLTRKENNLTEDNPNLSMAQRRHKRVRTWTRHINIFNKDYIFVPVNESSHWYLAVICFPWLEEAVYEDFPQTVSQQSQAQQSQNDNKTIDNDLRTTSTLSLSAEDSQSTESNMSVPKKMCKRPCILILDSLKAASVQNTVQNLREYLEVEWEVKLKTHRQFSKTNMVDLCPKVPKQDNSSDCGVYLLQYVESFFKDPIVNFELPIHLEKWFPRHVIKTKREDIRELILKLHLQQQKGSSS
SENP8 block-1: inhibitors of human SENP8 protease; 360,000 tested, 0.64% active; AID 602440; Q96LD8; inhibition, % at 20 µM; recombinant SENP8, Nedd8 substrate fluorescence; in the data active means inhibition mostly above about 40%, no sharp cut-off; inactive means mostly below about 27%
SENP8 block-2: SENP8 protease inhibition; purified SENP8, Z-RLRGG-aminoluciferin cleavage, luminescence; inhibition, % at 10 µM; 330,000 tested, 1.2% active; AID 2540; in the data active means inhibition above about 50%
SENP8 confirm: human SENP8 inhibition, confirmed; Recombinant SENP8, Z-RLRGG-aminoluciferin luminescence, 60 min; 6,200 tested, 40% active; shares compounds with SENP7 inh; inhibition, % at 12.5 µM; AID 488912;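 active means mean inhibition across replicates above about 50%, limit read from the data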
SENP6 conf: human SENP6 inhibition, confirmed; shares compounds with SENP7 inh; recombinant SENP6, Z-RLRGG-aminoluciferin luminescence; inhibition, % at 12.5 µM; 6,200 tested, 58% active; AID 488915
SENP7 conf: human SENP7 inhibition, confirmed | recombinant SENP7, Z-RLRGG-aminoluciferin luminescence, 40 min | inhibition, % at 12.5 µM | shares compounds with SENP7 inh | 6,200 tested, 69% active
Casp3 select: inhibits human caspase-3 in SENP selectivity test; 6,200 tested, 60% active; AID 488918; purified caspase-3, Z-DEVD-aminoluciferin luminescence, 60 min; shares compounds with SENP7 inh; inhibition, % at 12.5 µM;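 active means mean inhibition above about 50%, limit read from the data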
SENP luc ctr: luminescence interference (SENP counter-screen) | shares compounds with SENP7 inh | Pre-incubated SENP8/Z-RLRGG-aminoluciferin, luciferase luminescence interference | inhibition, % at 12.5 µM | 6,200 tested, 39% active | AID 488919;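 active means mean inhibition above about 50% when retested at one dose, limit read from the data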
A number is an active result; 0 = inactive; - = no result given. A selection: hits, their analogues and other compounds. The true share with any hit is near 2.5%.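 How the source made its calls, unless noted: active means mean inhibition above about 50% in the one-dose retest (limit read from the data); inactive means the rest.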

SMILES	SENP6 inh	SENP1 FRET inh	SENP7 inh	SENP8 block-1	SENP8 block-2	SENP8 confirm	SENP6 conf	SENP7 conf	Casp3 select	SENP luc ctr
CCN(CC)C(=O)c1sc(NC(=O)C(C)C)c(C#N)c1C	0	0	0	0	0	-	-	-	-	-
Cc1cc(C)cc(N2CCCn3c2nc2c3c(=O)n(CC(=O)OCc3ccccc3)c(=O)n2C)c1	0	0	55	0	0	0	0	0	0	0
CCCC1=NN(c2ccc([N+](=O)[O-])cc2)C(=O)/C1=C\N(C)C	95	0	96	52	95	97	97	102	97	97
O=C(/C=C/c1ccco1)Nc1sc2c(c1C(=O)O)CCC2	92	0	0	0	84	91	90	99	94	92
CSc1nc2ccc(NC(=O)c3cc4ccccc4o3)cc2s1	0	0	93	0	69	0	60	84	0	0
COc1ccc(C(=O)Nc2nc3ccccc3c(=O)[nH]2)cc1	54	0	0	0	0	0	0	59	72	0
O=C(Cc1ccc(Cl)cc1)Nc1nc2ccccc2[nH]1	0	0	0	0	0	-	-	-	-	-
O=C1NC(=O)/C(=C\c2ccc(OCc3cnc(Cl)s3)cc2)S1	0	0	0	0	0	-	-	-	-	-
O=C(Nc1ccc(Cl)cc1Cl)c1cc2ccccc2o1	0	0	59	0	0	0	0	0	0	0
COc1cccc(CNC(=O)CCC2CCCN(C(=O)c3cc4ccccc4o3)C2)c1 (stereo not drawn)	0	0	52.5	0	54.4	0	62.1	88.6	76.1	58.9
CCOc1ccc(-c2noc(-c3csc([C@@H]4O[C@H](CO)[C@H](O)[C@H](O)[C@H]4O)n3)n2)cc1	-	0	-	0	-	-	-	-	-	-
N#Cc1ccsc1NC(=O)C1=COCCO1	0	0	0	0	0	-	-	-	-	-
Cc1cccc(/C=N/NC(=O)C(C)Nc2cccc3ccccc23)n1 (stereo not drawn)	88	0	0	0	78	0	0	0	0	0
O=S1(=O)CC(N2CCCCC2)CN1Cc1cn(Cc2ccc(Cl)cc2)nn1 (stereo not drawn)	-	0	-	0	-	-	-	-	-	-
Cc1cc(NC(=O)c2ccc3c(c2)OCO3)ccc1NC(=O)c1ccccc1	85.1	0	91.9	0	61.1	0	0	0	0	0
O=C1/C(=C/c2ccc([N+](=O)[O-])cc2)CCc2ccccc21	95	-	98	-	90	0	81	0	0	0
COc1cc2nc(Nc3ccc(F)cc3)nc(N)c2cc1OC	63.3	0	67.2	0	50.6	65.5	63.0	89.5	60.9	70.4
COc1ccc2cc3cc(C(=O)N4CCCCCC4)oc3nc2c1	77	0	87	0	79	0	82	97	69	0
CN1C(=O)S/C(=C/c2ccc(OCc3cccc(C(=O)O)c3)cc2)C1=O	92	0	57	0	78	62	67	58	0	0
CC1(c2nnnn2Cc2ccccc2)CCC(=O)N1CCCn1ccnc1 (stereo not drawn)	-	0	-	0	-	-	-	-	-	-
COc1ccc(CCNC(=O)COC(=O)CNS(=O)(=O)c2ccc(SC)c([N+](=O)[O-])c2)cc1	0	0	0	0	0	-	-	-	-	-
O=C(NNc1ccccc1)OCc1ccccc1	-	0	-	0	-	-	-	-	-	-
COc1ccc(/C=C2\CCC(C3CCCC3)C2=O)c(OC)c1 (stereo not drawn)	0	0	0	0	0	-	-	-	-	-
Cc1cccc(NC(=O)c2ccc(NCC3CCCO3)c([N+](=O)[O-])c2)c1 (stereo not drawn)	0	0	0	0	0	-	-	-	-	-
O=c1c(-c2ccc(Br)cc2)coc2c(CN3CCOCC3)c(O)ccc12	0	0	0	0	0	-	-	-	-	-
CCCCN(C(=O)NC(=O)Nc1ccccc1OC)S(C)(=O)=O	0	0	56	0	0	0	0	0	0	0
CCN(C(=O)COC(=O)c1cccnc1Nc1ccccc1F)C1CCS(=O)(=O)C1 (stereo not drawn)	91.0	0	95.6	0	82.8	91.4	91.4	99.0	94.4	89.7

Screening results (PubChem BioAssay)
